ChEMBL document CHEMBL1833789, “Inhibition of xc⁻ transporter-mediated cystine uptake by sulfasalazine analogs” (Bioorg Med Chem Lett, 2011)

Target: T1, Cystine/glutamate transporter (Homo sapiens, UniProt Q9UPY5)
T1 sequence (Q9UPY5 whole entry): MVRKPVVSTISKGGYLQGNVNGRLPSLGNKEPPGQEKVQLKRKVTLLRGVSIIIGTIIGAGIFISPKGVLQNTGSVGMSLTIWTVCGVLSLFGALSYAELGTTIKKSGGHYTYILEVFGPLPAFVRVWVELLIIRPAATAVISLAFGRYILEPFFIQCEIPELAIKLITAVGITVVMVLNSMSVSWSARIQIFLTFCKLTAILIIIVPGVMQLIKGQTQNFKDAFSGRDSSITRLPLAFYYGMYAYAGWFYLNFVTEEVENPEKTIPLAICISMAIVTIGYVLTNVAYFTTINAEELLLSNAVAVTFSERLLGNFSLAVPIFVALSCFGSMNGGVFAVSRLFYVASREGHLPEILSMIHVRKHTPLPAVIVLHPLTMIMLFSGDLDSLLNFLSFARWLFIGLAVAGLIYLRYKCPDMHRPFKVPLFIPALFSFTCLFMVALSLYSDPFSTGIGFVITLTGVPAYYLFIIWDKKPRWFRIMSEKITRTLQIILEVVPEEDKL
Experiment: Inhibition of xc-cystine-glutamate antiporter-mediated cystine uptake in human U87 cells using L-[14C]cystine as substrate after 15 mins by liquid scintillation counting
Format: cell-based, U-87MG ATCC
Procedure, shortened: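 U87 human glioblastoma-astrocytoma cells, seeded at 0.067 × 10^6 per well and grown 6 days to confluency. Washed with pre-warmed sodium-free choline-chloride uptake buffer (HEPES 10 mM, pH 7.4), then given 80 µM L-[14C(U)]-cystine at 37 °C with or without inhibitor at various concentrations. Uptake stopped by three ice-cold washes, cells lysed in 0.1 N NaOH, counts normalized to protein.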

| SMILES | IC50 |
| --- | --- |
| N[C@@H](C(=O)O)c1ccc(C(=O)O)cc1 | > 1000 µM |
| COC(=O)c1cc(C#Cc2ccc(S(=O)(=O)Nc3ccccn3)cc2)ccc1O | > 1000 µM |
| O=C(O)c1cc(C#Cc2ccc(S(=O)(=O)Nc3ccccn3)cc2)ccc1O | 30 µM |
| COC(=O)c1cc(/C=C/c2ccc(S(=O)(=O)Nc3ccccn3)cc2)ccc1O | 900 µM |
| O=C(O)c1cc(/C=C/c2ccc(S(=O)(=O)Nc3ccccn3)cc2)ccc1O | 70 µM |
| COC(=O)c1cc(CCc2ccc(S(=O)(=O)Nc3ccccn3)cc2)ccc1O | > 1000 µM |
| O=C(O)c1cc(CCc2ccc(S(=O)(=O)Nc3ccccn3)cc2)ccc1O | 700 µM |
| O=C(O)c1cccc(C#Cc2ccc(S(=O)(=O)Nc3ccccn3)cc2)c1 | 75 µM |
| O=C(O)c1cccc(CCc2ccc(S(=O)(=O)Nc3ccccn3)cc2)c1 | 920 µM |
| O=C(O)c1cc(/N=N/c2ccccc2)ccc1O | 200 µM |
| O=C(O)c1cc(C#Cc2ccccc2)ccc1O | 150 µM |
| O=C(O)c1cccc(C#Cc2ccccc2)c1 | 270 µM |
| N[C@H](C(=O)O)c1ccc(C(=O)O)cc1 | 15 µM |
| Nc1ccc(O)c(C(=O)O)c1 [MESALAMINE] | > 1000 µM |
| Nc1ccc(S(=O)(=O)Nc2ccccn2)cc1 [SULFAPYRIDINE] | > 1000 µM |
| O=C(O)c1cc(/N=N/c2ccc(S(=O)(=O)Nc3ccccn3)cc2)ccc1O [SULFASALAZINE] | 30 µM |
| Cc1cccnc1NS(=O)(=O)c1ccc(C#Cc2ccc(O)c(C(=O)O)c2)cc1 [SUSALIMOD] | 70 µM |
